Consider two compounds from ChEMBL document CHEMBL1773072, “Diosgenin, a plant-derived sapogenin, exhibits antiviral activity in vitro against hepatitis C virus” (J Nat Prod, 2011).

Series [1] concerns Hepatitis C virus. The series is described as follows: Antiviral activity against Hepatitis C virus infected in human Ava5 cells assessed as decreased NS3 protein level at […] after 72 hrs by Western blotting. Format: functional, organism-based. The settings on record: Hepacivirus hominis. The procedure, abridged: (§1)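 Ava5 subgenomic replicon cells (Huh7-derived, HCV genotype 1b NS3–NS5B, neo) are kept in DMEM/10% FBS at 37 °C, 5% CO2 and exposed to compound for 72 h. Cells are washed in PBS and lysed in Tris/NaCl/1% Triton X-100. Lysates are clarified and run on 10% SDS-PAGE, then immunoblotted with anti-NS3; β-actin is the loading control.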
A general note: A western blot detects proteins with antibodies after separation by electrophoresis.

The nature of series [2]: Cytotoxicity against Hepatitis C virus infected human Ava5 cells assessed as cell viability after 5 days by MTS assay. Type of series: cell-based. The settings on record: ava5, 120 h. The procedure, abridged: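 Cells seeded, incubated overnight at 37 °C, 5% CO2, then medium replaced with compound-containing medium across a concentration range for five days. Viability by MTS colorimetric read at 490 nm after 2 h reagent incubation; ethanol as solvent control. Means ± SD.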

In series [3] the target is Signal transducer and activator of transcription 3 (Homo sapiens) (UniProt P40763). The series is described as follows: Inhibition of STAT3 phosphorylation at Tyr 705 in human Ava5 cells after 72 hrs by Western blotting. Type of series: cell-based. The procedure, abridged:
(§2)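 Ava5 cells incubated with a concentration series for 72 h. Whole-cell extracts were Western blotted with antibodies to STAT3 phosphorylated at Tyr705 and to total STAT3, with β-actin as loading control.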

The nature of series [4]: Cytotoxicity against Hepatitis C virus infected human Ava5 cells assessed as cell viability after 5 days by MTS assay in presence of IFN-alpha. Format: cell-based. The conditions noted are these: ava5, 120 h.
In series [5] the test system is Hepatitis C virus. The series is described as follows: Antiviral activity against Hepatitis C virus JFH-1 infected in human Huh7 cells expressing G(delta4AB)SEAP reporter gene assessed as decreased NS3 protein level at 20 uM after 8 days by Western blotting. Type of series: functional, organism-based. The conditions noted are these: Hepacivirus hominis, Huh-7. The procedure, abridged:
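Huh7-EG(Δ4B5A)SEAP cells seeded 5×10^4/well, incubated overnight, then infected with HCV JFH-1 (genotype 2a) at MOI 0.02 for 6 h. Unbound virus removed by medium replacement, then compound at 20 μM in basal medium for 7 days. Intracellular NS3 in lysates detected by Western blot.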
A general note: Reporter assays use an easily measured gene product as a stand-in for the process of interest.

In series [6] the test system is Hepatitis C virus. The experiment in a line: Antiviral activity against Hepatitis C virus infected in human Ava5 cells expressing EG(delta4AB)SEAP reporter gene assessed as decreased viral replication measured as SEAP activity by Phospha-Light assay. Format: functional, organism-based, Hepacivirus hominis. The procedure, abridged:
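Ava5-EG(Δ4AB)SEAP reporter cells seeded 6×10^3/well, after 24 h dosed with a concentration series. At 48 h medium replaced with fresh medium at same concentrations, incubated 24 h more. Secreted alkaline phosphatase in medium measured by chemiluminescent kit. EC50 from dose–response; three replicate wells, means ± SD.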

The test system of series [7] is Huh-7. The series is described as follows: Cytotoxicity against Hepatitis C virus JFH-1 infected human HuH7 cells. Format: cell-based.
Series [8] deals with Hepatitis C virus. The experiment in a line: Antiviral activity against Hepatitis C virus infected in human Ava5 cells expressing EG(delta4AB)SEAP reporter gene assessed as decreased viral RNA level after 72 hrs by RTqPCR analysis. Type of series: functional, organism-based. The settings on record: Hepacivirus hominis. The procedure, abridged: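 Ava5 cells seeded 1.5×10^5/well, incubated overnight, treated with a concentration series for 72 h. Total RNA TRIzol-extracted; HCV genotype 1b RNA quantified by SYBR Green RT-qPCR. Levels expressed relative to untreated cells (100%); triplicate, means ± SD.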

Series [9] concerns the target Signal transducer and activator of transcription 3 (Homo sapiens) (UniProt P40763). The experiment in a line: Effect on STAT3 protein production in human Ava5 cells after 72 hrs by Western blotting. Format: cell-based. The procedure, abridged: as §2
Series [10] relates to Hepatitis C virus. The experiment in a line: Antiviral activity against Hepatitis C virus infected in human Ava5 cells expressing EG(delta4AB)SEAP reporter gene assessed as decreased NS3 protein level after 72 hrs by Western blotting. Type of series: functional, organism-based. The conditions noted are these: Hepacivirus hominis. The procedure, abridged: as §1
Series [11] has as its system Hepatitis C virus. The series is described as follows: Antiviral activity against Hepatitis C virus infected in human Ava5 cells assessed as decreased NS3 protein level at 5 uM after 72 hrs by Western blotting. Type of series: functional, organism-based. The conditions noted are these: Hepacivirus hominis. The procedure, abridged: as §1
In series [12] the test system is Hepatitis C virus. The experiment in a line: Antiviral activity against Hepatitis C virus infected in human Ava5 cells assessed as decreased NS3 protein level at 5 uM after 72 hrs by Western blotting in presence of IFN-alpha. Type of series: functional, organism-based. The conditions noted are these: Hepacivirus hominis. The procedure, abridged: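 Ava5 replicon cells given compound (5 μM) or IFN-α (5, 10, 50 IU/mL), alone and combined, for 72 h. BILN 2061 served as NS3/4A inhibitor positive control. Washed cells stored at -80 °C, then lysates Western blotted for NS3 with β-actin as internal standard.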

The source made the active and inactive calls. The rule behind the calls is not given here.

Sequence of Signal transducer and activator of transcription 3 (Homo sapiens) (P40763 whole entry): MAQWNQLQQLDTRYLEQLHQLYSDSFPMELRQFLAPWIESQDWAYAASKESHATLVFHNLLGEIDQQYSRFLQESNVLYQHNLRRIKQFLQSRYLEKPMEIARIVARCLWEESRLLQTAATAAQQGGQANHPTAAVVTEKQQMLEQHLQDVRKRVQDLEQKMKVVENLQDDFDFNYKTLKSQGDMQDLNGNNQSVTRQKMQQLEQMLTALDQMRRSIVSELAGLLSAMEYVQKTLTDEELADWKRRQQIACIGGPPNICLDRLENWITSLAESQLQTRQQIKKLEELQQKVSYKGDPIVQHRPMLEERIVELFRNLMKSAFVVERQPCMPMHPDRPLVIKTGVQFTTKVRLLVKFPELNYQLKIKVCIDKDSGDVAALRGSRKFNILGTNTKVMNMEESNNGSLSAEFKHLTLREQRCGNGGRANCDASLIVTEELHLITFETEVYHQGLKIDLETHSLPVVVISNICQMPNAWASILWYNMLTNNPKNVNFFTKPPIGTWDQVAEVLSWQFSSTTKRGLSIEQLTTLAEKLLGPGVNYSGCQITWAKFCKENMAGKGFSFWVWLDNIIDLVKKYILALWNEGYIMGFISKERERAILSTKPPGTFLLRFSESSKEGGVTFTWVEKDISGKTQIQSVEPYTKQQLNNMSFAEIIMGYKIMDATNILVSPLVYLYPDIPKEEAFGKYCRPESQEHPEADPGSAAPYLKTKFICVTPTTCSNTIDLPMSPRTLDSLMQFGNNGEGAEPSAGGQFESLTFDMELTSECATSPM

As to `COc1ccc2c(O[C@@H]3C[C@H]4C(=O)N[C@]5(C(=O)O)C[C@H]5/C=C\CCCCC[C@H](NC(=O)OC5CCCC5)C(=O)N4C3)cc(-c3csc(NC(C)C)n3)nc2c1`, in [1], the outcome was Active.
In the case of `C[C@@H]1CC[C@@]2(OC1)O[C@H]1C[C@H]3[C@@H]4CC=C5C[C@@H](O)CC[C@]5(C)[C@H]4CC[C@]3(C)[C@H]1[C@@H]2C` [DISOGENIN], the Activity entry is “Non-toxic” in series [2]; “Non-toxic” in [4]; “Dose-dependent effect” in [6] (Hepacivirus hominis); “Non-toxic” in series [7]; “Dose-dependent effect” in series [8]; “Dose-dependent effect” in [10]. Also, in series [3], the inhibition entry is “Dose-dependent effect”. Also, the result in series [5], in series [11] and in series [12] was Active. Further, the EC50 (as a rule, the concentration needed to bring the measured effect to its halfway point) in series [6] came to 3.8 µM. Moreover, in [9], the result was inactive.
